PREPL inhibitor = inhibits the human prolyl oligopeptidase-like enzyme | Q4J6C6 | recombinant PREPL, fluorescence polarization activity-based probe | inhibition, % at 5.96 µM | 320,000 tested, 0.68% active | AID 2751; in the data active means inhibition above about 43%;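 further: 0% = enzyme with DMSO and 100% = wells lacking enzyme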
UBC13 polyUb = inhibitors of human UBC13 polyubiquitin chain formation; inhibition, % at 20 µM; 330,000 tested, 0.47% active; TR-FRET; P61088; in the data active means inhibition above about 45%, passing the limit was not always enough; inconclusive means no clear call, values can overlap the other calls
Target sequence (P61088 whole entry, looked up): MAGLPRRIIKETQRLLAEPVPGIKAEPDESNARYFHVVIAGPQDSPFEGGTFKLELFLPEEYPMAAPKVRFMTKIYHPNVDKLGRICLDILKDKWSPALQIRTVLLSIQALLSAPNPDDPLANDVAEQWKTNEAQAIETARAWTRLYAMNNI
MEKK2 WT-MEK5 = raises or lowers MEK5 binding to wildtype human MEKK2 PB1 domain | 290,000 tested, 1.1% active | Q9Y2U5 | bead flow cytometry, Alexa488-MEK5 binding to MEKK2 WT; actives lie on both sides | binding response (% of control), % at 10 µM; in the data active means binding response below about 67% or above about 130%; inconclusive means no clear call, values can overlap the other calls; inactive means in between
Apaf-1 inh = blocks human Apaf-1 apoptosome activity | AID 489030 | 330,000 tested, 0.71% active | reconstituted apoptosome caspase-3 activity, DEVD-Rh110 fluorescence | inhibition, % at 20 µM; active means inhibition of at least 40% at 20 µM;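 further: plate controls were DMSO wells for no effect and DEVD-CHO caspase inhibitor wells for full effect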
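Medium: Hepes buffer, pH 7.5 / System: biochemical Apaf-1 apoptosome reconstitution / Measured by: Rh110 fluorescence, excitation 480 nm, emission 540 nm / Times: compound with Apaf-1, dATP, procaspase-3 30 min, then 50 min reaction, room temperature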
MEKK3 PB1 HTS = modulators (inhibitors or enhancers) of MEK5 binding to human MEKK3 PB1 domain. 290,000 tested, 1.4% active. binding response (% of control), % at 10 µM. Q99759. bead-based flow cytometry, Alexa488-MEK5 binding to MEKK3; actives lie on both sides; 0 = blocked by unlabeled MEK5, 100 = vehicle;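 active means binding response more than 3 SD above or below the average of its plate-row segment, actives on both sides; inconclusive means wells at one plate position flagged as instrument error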;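 further: Alexa488 bead fluorescence after subtracting the streptavidin-only scavenger bead signal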
MEKK2 mut-MEK5 = signal of MEK5 binding to mutant human MEKK2 PB1 domain; percent response, % at 10 µM; 290,000 tested, 0.35% active; bead flow cytometry, Alexa488-MEK5 binding to MEKK2 mutant; in the data active means percent response above about 24%, passing the limit was not always enough
Casp3 UBC13 ctr = caspase-3 inhibition (UBC13 counter-screen) | 1,400 tested, 4% active | shares compounds with UBC13 polyUb | Recombinant caspase-3, Caspase-Glo 3/7 luminescence, 60 min | inhibition, % at 20 µM;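 active means mean inhibition across replicates above about 26%, limit read from the data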;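 further: plate controls were DMSO with caspase-3 for no effect and DMSO wells lacking enzyme for full effect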
Target sequence (P42574 whole entry, looked up): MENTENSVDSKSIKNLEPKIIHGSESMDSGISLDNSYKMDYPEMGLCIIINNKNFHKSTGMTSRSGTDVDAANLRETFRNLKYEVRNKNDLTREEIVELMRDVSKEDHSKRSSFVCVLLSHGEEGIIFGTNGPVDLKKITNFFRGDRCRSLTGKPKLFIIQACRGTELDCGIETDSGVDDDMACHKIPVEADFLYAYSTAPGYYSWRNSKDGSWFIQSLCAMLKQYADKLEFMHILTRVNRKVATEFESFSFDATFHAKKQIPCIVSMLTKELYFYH
UBC13 conf = confirmation of human UBC13 polyubiquitin inhibitors; shares compounds with UBC13 polyUb; UBC13 polyubiquitination, TR-FRET, biochemical; inhibition, % at 10 µM; 1,400 tested, 68% active; AID 488859; in the data active means inhibition above about 45%; inconclusive means no clear call, values can overlap the other calls
Apaf-1 inh conf2 = confirmation of Apaf-1 inhibitors. shares compounds with Apaf-1 inh. reconstituted apoptosome, caspase-3 DEVD-Rh110 fluorescence. inhibition, % at 20 µM. 1,800 tested, 25% active. AID 504614;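 active means mean inhibition of at least 40% at 20 µM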;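 further: plate controls were DMSO wells for no effect and DEVD-CHO caspase inhibitor control wells for full effect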
Rh110 interf inh = counter-screen for Apaf-1 inhibitors: fluorescence interference. shares compounds with Apaf-1 inh. Rh110 fluorescence interference, quenched caspase reaction. activation (fluorescence interference), % at 20 µM. 1,800 tested, under 10 active. AID 504615;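 active means signal rise of 40% or more at 20 µM, treated as a fluorescence artifact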
* marks the source's active call; other numbers are inactive results; ? = inconclusive; nt = no result shown. Only some compounds are listed: those with a hit (about 3.1% of all), similar ones and a draw of the others.

SMILES | PREPL inhibitor | UBC13 polyUb | MEKK2 WT-MEK5 | Apaf-1 inh | MEKK3 PB1 HTS | MEKK2 mut-MEK5 | Casp3 UBC13 ctr | UBC13 conf | Apaf-1 inh conf2 | Rh110 interf inh
Cc1noc(/C=C/N(C)C)c1S(=O)(=O)N1CCCC(C(=O)Nc2ccccc2F)C1 (centres undefined) | 8 | -10 | 101 | 10 | 100 | -1 | nt | nt | nt | nt
Cc1ccc(C)c(NC(=O)CCN2C(=O)[C@@H]3Cc4ccccc4CN3C2=O)c1 | -63 | -5 | 100 | 3 | 102 | 0 | nt | nt | nt | nt
CC(=O)N1CCN(c2ccc(NCc3ccco3)cc2)CC1 | 8 | -14 | nt | -3 | nt | nt | nt | nt | nt | nt
CC(=O)OCc1nc2ccccc2s1 | 0 | 5 | 108 | -8 | 103 | 6 | nt | nt | nt | nt
O=C(c1ccco1)[C@@H]1[C@@H]2C(=O)N(c3ccc(Br)cc3)C(=O)[C@@H]2C2c3ccccc3C=CN21 (some centres undefined) | nt | nt | 96 | nt | 103 | 0 | nt | nt | nt | nt
C#CCOCCOCCOCCNc1nc(N2CCN(C(=O)CCCCCCCCCCNC(=O)[C@H]([C@@H](C)CC)n3cc(CCCCCN)nn3)CC2)nc(N2CCN(C(=O)CCCCCCCCCCNC(=O)[C@H](CCCCN)n3cc(CCCC(=O)O)nn3)CC2)n1 | 29 | 114* | nt | 56* | nt | nt | -2 | 105* | 28 | 20
Cc1sc(NC(=S)NC(=O)c2ccccc2)c(C#N)c1C | 10 | -10 | 92 | 11 | 92 | -4 | nt | nt | nt | nt
CSc1nccc(Nc2ccccc2)c1C#N | -13 | 47* | 106 | -8 | 105 | -10 | -1 | ? | nt | nt
CN1CCN(c2cc(-c3cc(O)c4ncccc4c3)ccn2)CC1 | 12 | 100* | nt | 11 | nt | nt | 14 | 102* | nt | nt
COC(=O)C1=C(C)N(Cc2ccccc2)C(=NCc2ccccc2)N[C@H]1c1cccc(C(F)(F)F)c1 | -28 | 76* | nt | 65* | nt | nt | -3 | 82* | 33 | 15
O=C(NCCC(=O)N(CCc1ccccc1)Cc1ccccc1)c1ccc(Br)cc1 | 10 | -1 | nt | 35 | nt | nt | nt | nt | nt | nt
CCN(Cc1ccccc1)S(=O)(=O)c1ccc(C(=O)N(CCCN(C)C)c2nc3cc4c(cc3s2)OCCO4)cc1 | -1 | 96* | nt | 41* | nt | nt | -2 | 114* | 20 | 5
Cn1c(=O)c(=O)n(C)c2cc([N+](=O)[O-])c(N3CCOCC3)cc21 | 1 | -45 | 104 | -14 | 103 | 2 | nt | nt | nt | nt
CN(Cc1ccon1)Cc1cn(Cc2ccccc2)nc1-c1ccc2c(c1)OCO2 | 1 | 5 | 89 | 10 | 89 | -8 | nt | nt | nt | nt
C#CCOCCOCCOCCNc1nc(N2CCN(C(=O)C([C@@H](C)O)n3cc([C@@H](N)CCCCN)nn3)CC2)nc(N2CCN(C(=O)[C@H](CCCCN)n3cc([C@@H](N)CC(N)=O)nn3)CC2)n1 (some centres undefined) | 7 | 103* | nt | 51* | nt | nt | 1 | 106* | 9 | -2
Cn1cc([N+](=O)[O-])c(C(=O)NCc2ccco2)n1 | 13 | 6 | 102 | 1 | 111 | -2 | nt | nt | nt | nt
CC(C)(C)C1CCC(CN2C(Nc3ccccc3)=NC[C@@H]2Cc2ccccc2)CC1 (some centres undefined) | 25 | 72* | nt | 75* | nt | nt | 3 | 77* | 17 | 11
CCOC(=O)c1ccc(NC(=O)c2nc[nH]c2C(=O)N[C@@H](C)C(=O)OC(C)(C)C)cc1 | -5 | 58* | 97 | 31 | 86 | -6 | -4 | 38 | nt | nt
CCC(C)(C)NC(=O)C(c1ccc(C)o1)N(Cc1ccc2c(c1)OCO2)C(=O)c1snc(C(N)=O)c1N (centres undefined) | 4 | 78* | 93 | 6 | 97 | -1 | -3 | 86* | nt | nt
COc1ccc(C(CNC(=O)c2cc3c(s2)CCC(C)C3)N2CCCC2)cc1 (centres undefined) | 9 | 59* | nt | 61* | nt | nt | -3 | 42 | 35 | 9
CN(CC(=O)NCc1ccccn1)S(=O)(=O)c1ccccc1 | 10 | 0 | 79 | -10 | 96 | -15 | nt | nt | nt | nt
O=C(/C=C/c1c(F)cccc1Cl)Nc1ncccn1 | 8 | -9 | 97 | 9 | 98 | -1 | nt | nt | nt | nt
O=C1Cc2ccccc2Sc2ccc(O)cc21 | 1 | 51* | 97 | -5 | 96 | -3 | -1 | 42 | nt | nt
COC(=O)C1=C(C)N(Cc2ccccc2)C(=NCc2ccc(OC)cc2)N[C@H]1c1cccc(F)c1 | -22 | 74* | 133 | 56* | 105 | 5 | 3 | 66* | 11 | 9
O=C1CCc2cc(S(=O)(=O)Nc3ccc(F)cc3)cc3c2N1CC3 | -10 | -3 | nt | 5 | nt | nt | nt | nt | nt | nt
SMILES | PREPL inhibitor | UBC13 polyUb | MEKK2 WT-MEK5 | Apaf-1 inh | MEKK3 PB1 HTS | MEKK2 mut-MEK5 | Casp3 UBC13 ctr | UBC13 conf | Apaf-1 inh conf2 | Rh110 interf inh
CCOc1ccccc1Nc1nnc(SCC(=O)NC2CC2)s1 | 21 | -4 | nt | 13 | nt | nt | nt | nt | nt | nt
CC1(C)Cc2c(sc(NC(=O)C(=O)NCCCN3CCOCC3)c2C(N)=O)CO1 | -3 | 83* | 107 | -3 | 105 | 6 | 0 | 106* | nt | nt
Cc1cc(C)c2sc(N(CCCN(C)C)C(=O)c3ccc(S(=O)(=O)N(C)C4CCCCC4)cc3)nc2c1 | 20 | 58* | nt | 40* | nt | nt | -3 | 97* | 23 | 8
COC(=O)C1=C(C)N(Cc2ccccc2)C(=NCC(C)C)N[C@H]1c1cccc(F)c1 | 40 | 51* | nt | 44* | nt | nt | -4 | 40 | 5 | -1
CCOc1ccc(NS(=O)(=O)c2cc(C(=O)NCCCN3CCOCC3)ccc2C)cc1 | 14 | 74* | nt | 65* | nt | nt | -2 | 94* | 34 | 7
CN(C)C(CNC(=O)c1ccc2nccnc2c1)c1ccco1 (centres undefined) | 22 | -10 | nt | -3 | nt | nt | nt | nt | nt | nt
COc1ccccc1-c1oc2ccccc2c1C#CC1(N)CCCCC1 | -47 | 70* | nt | 68* | nt | nt | -3 | 70* | 28 | 5
CN(C)CCCNC(=O)CC1C[C@H](C(=O)N2CCCCC2)[C@@]2(CCc3ccccc3)c3[nH]c4ccccc4c3CCN2C1=O (some centres undefined) | 28 | 47* | nt | 46* | nt | nt | 0 | 17 | 11 | 0
C#CCOCCOCCOCCNc1nc(N2CCN(C(=O)[C@H](CCCCN)n3cc([C@@H](N)CC(N)=O)nn3)CC2)nc(N2CCN(C(=O)[C@H](CCCCN)n3cc([C@@H](N)CC(N)=O)nn3)CC2)n1 | 12 | 108* | nt | 55* | nt | nt | -2 | 111* | 5 | 3
Cn1c(SCC(=O)NCC2CCCO2)ncc(C(=O)Nc2ccccc2)c1=O (centres undefined) | -8 | 69* | nt | -1 | nt | nt | 96* | 66* | nt | nt

Assay outcomes from PubChem BioAssay.
